Columns and labels:
T47D [1] = assay: Inhibition of human T47D cells assessed as cell viability under normoxic condition after 48 hrs; type: functional, cell-based
In short: (§1)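 Neutral Red proliferation/viability assay on T47D or MDA-MB-231 cells kept in DMEM/F12 with 10% FCS at 37 °C under 5% CO2, with 48 h compound exposure. Read-out was OD540, and % inhibition = 1 − OD540(treated)/OD540(control). IC50 was derived from the concentration–response data.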

T47D [2] = assay: Cell viability of human T47D cells under hypoxic condition after 16 hrs; type: functional, cell-based
[3] = target: T1, Hypoxia inducible factors; HIF-1-alpha, HIF-2-alpha (Homo sapiens, UniProt Q16665+Q99814); assay: Inhibition of 1, 10-phenanthroline-induced HIF1 activity in human T47D cells by cell based reporter assay
In short: (§2)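 T47D cells grown in DMEM/F12 with glutamine, 10% FCS and penicillin/streptomycin at 37 °C under 5% CO2, then transiently transfected with the pHRE-TK-Luc reporter. Compounds from DMSO stocks were tested at half-log concentrations for 16 h, with luciferase read-out. IC50 was taken from curve fits of triplicate experiments.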

MDA-MB-231 [4] = assay: Inhibition of human MDA-MB-231 cells assessed as cell viability under hypoxic condition after 48 hrs; type: functional, cell-based; settings: MDA-MB-231, 48 h; in short: as §1
T47D [5] = assay: Inhibition of human T47D cells assessed as cell viability under hypoxic condition after 48 hrs; type: functional, cell-based; in short: as §1
MDA-MB-231 [6] = assay: Inhibition of human MDA-MB-231 cells assessed as cell viability under normoxic condition after 48 hrs; type: functional, cell-based; settings: MDA-MB-231, 48 h; in short: as §1
[7] = target: T1, Hypoxia inducible factors; HIF-1-alpha, HIF-2-alpha; assay: Inhibition of HIF1 activity in human T47D cells by cell based reporter assay; in short: as §2

IC50 (T47D [1]): 8.7 µM
IC50 (T47D [2]): 19 µM
IC50 [3]: 5.1 µM
IC50 (MDA-MB-231 [4]): 7 µM
IC50 (T47D [5]): 8.3 µM
IC50 (MDA-MB-231 [6]): 6 µM
IC50 [7]: 4.3 µM
Structure (SMILES): COc1ccc2c(O)c(O)ccc2c1-c1c(OC)ccc2c(O)c(O)ccc12
